From ChEMBL document CHEMBL1123566, “Synthesis and cardiac electrophysiological activity of 2- and 3-[(substituted phenyl)alkyl]quinuclidines. Structure-activity relationships” (1987)
Where “and” joins values, the source holds several entries; their conditions need not be identical. Equal entries are not always repeated.

Legend:
Canis familiaris [1] = organism: Canis familiaris; assay: In vitro electrophysiological activity in canine cardiac occurred is 1 uM; format: functional, Canis lupus familiaris, Heart
Canis familiaris [2] = organism: Canis familiaris; assay: In vitro electrophysiological evaluation in canine cardiac ventricular muscle reported as % change for the functional refractory period (FRP) at 10 uM at concentration range of 0.1-30 uM; set-up: species or system Canis lupus familiaris, Muscle tissue
Procedure, shortened: (§1)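 Canine right ventricle and papillary muscle strips in oxygenated Tyrode's solution, fitted with stimulating and recording electrodes. The extra-stimulus conduction-interval method was adapted for in vitro use. FRP and CT were read from a conduction-interval curve before and after various compound concentrations, and expressed as percent change from control. Compounds were taken from 10 mM deionized-water stock into Tyrode's. Each strip was used once as its own control.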

Canis familiaris [3] = assay: Mean arterial blood pressure was determined by intraduodenal administration of 10 mg/kg (low dose)of compound in anesthetized dogs. Value was reported for experiment 2; format: functional, Canis lupus familiaris
Canis familiaris [4] = organism: Canis familiaris; assay: In vitro electrophysiological evaluation in canine cardiac occurred is 30 uM; format: functional; settings: Canis lupus familiaris; Heart
Canis familiaris [5] = organism: Canis familiaris; assay: In vitro electrophysiological evaluation in canine cardiac Purkinje fibres reported as percent change Vmax at 10 uM at concentration range of 0.1-30 uM; format: functional; settings: Canis lupus familiaris, Purkinje fiber
Procedure, shortened: (§2)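 Canine cardiac Purkinje fibres, intracellular microelectrode recording, paced at a basic cycle length of 1 s. APD95 and Vmax read simultaneously. Compound: 10 mM stock in deionized water, diluted into Tyrode's solution, tested over the stated concentration range. Each fibre used once as its own control. Result is % change from control, given at 10 µM or as the maximum with its concentration. M = <10% decrease or an increase in Vmax.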

Canis familiaris [6] = assay: Conduction time was determined by intraduodenal administration of 10 mg/kg (low dose)of compound in anesthetized dogs. Value was reported for experiment 2; format: functional, Canis lupus familiaris
Procedure, shortened: (§3)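 Anesthetized dogs; compound given intraduodenally, generally as two doses, the second a cumulative (high) dose. LV functional refractory period and conduction time measured 15, 30 and 45 min after dosing; heart rate and blood pressure measured during nonpacing intervals. Values are % change from control, given per individual animal. Active if FRP or CT prolonged by ≥12%.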

Canis familiaris [7] = assay: Heart rate was determined by intraduodenal administration of 30 mg/kg (high dose) of compound in anesthetized dogs. Value was reported for experiment 2; format: functional, Canis lupus familiaris; procedure, shortened: as §3
Canis familiaris [8] = assay: Conduction time was determined by intraduodenal administration of 10 mg/kg (low dose) of compound in anesthetized dogs. Value was reported for experiment 1; format: functional, Canis lupus familiaris; procedure, shortened: as §3
Canis familiaris [9] = assay: Conduction time was determined by intraduodenal administration of 30 mg/kg (high dose)of compound in anesthetized dogs. Value was reported for experiment 2; format: functional, Canis lupus familiaris; procedure, shortened: as §3
Canis familiaris [10] = organism: Canis familiaris; assay: In vitro electrophysiological evaluation in canine cardiac ventricular muscle reported as maximum % change for functional refractory period (FRP) at 0.1-30 uM concentration range; concentration at which it occurred is 30 uM.; set-up: species or system Canis lupus familiaris, Muscle tissue; procedure, shortened: as §1
Canis familiaris [11] = organism: Canis familiaris; assay: In vitro electrophysiological evaluation in canine cardiac ventricular muscle reported as maximum % change for functional refractory period (FRP) at 0.1-10 uM concentration range; concentration at which it occurred is 1 uM.; set-up: species or system Canis lupus familiaris, Muscle tissue; procedure, shortened: as §1
Canis familiaris [12] = assay: Left ventricular refractory period was determined by intraduodenal administration of 30 mg/kg (high dose) of compound in anesthetized dogs. Value was reported for experiment 1; format: functional, Canis lupus familiaris, Cardiac ventricle
Procedure, shortened: (§4)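 Anesthetized dogs received two intraduodenal doses, the second cumulative (low dose/high dose). Left ventricular FRP and CT were measured 15, 30 and 45 min after dosing. Heart rate and mean blood pressure were taken during nonpacing intervals. Values are percent change from control. The vehicle was 5% dextrose in water/tragacanth. Activity was defined as ≥12% prolongation of FRP or CT.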

Canis familiaris [13] = assay: Left ventricular refractory period was determined by intraduodenal administration of 30 mg/kg (high dose) of compound in anesthetized dogs. Value was reported for experiment 2; format: functional, Canis lupus familiaris, Cardiac ventricle; procedure, shortened: as §4
Canis familiaris [14] = organism: Canis familiaris; assay: In vitro electrophysiological evaluation in canine cardiac ventricular muscle reported as % change for conduction time(CT) at 10 uM at 0.1-30 uM concentration range; Minimal (<10% decrease or increase in CT).; format: functional, Canis lupus familiaris, Muscle tissue
Canis familiaris [15] = assay: Heart rate was determined by intraduodenal administration of 30 mg/kg (high dose) of compound in anesthetized dogs. Value was reported for experiment 1; format: functional, Canis lupus familiaris; procedure, shortened: as §3
Canis familiaris [16] = assay: Mean arterial blood pressure was determined by intraduodenal administration of 10 mg/kg (low dose)of compound in anesthetized dogs. Value was reported for experiment 1; format: functional, Canis lupus familiaris
Canis familiaris [17] = organism: Canis familiaris; assay: In vitro electrophysiological evaluation in canine cardiac ventricular muscle reported as maximum % change for conduction time(CT) at 0.1-30 uM concentration range; Minimal (<10% decrease or increase in CT).; format: functional, Canis lupus familiaris, Muscle tissue; procedure, shortened: as §1
Canis familiaris [18] = organism: Canis familiaris; assay: In vitro electrophysiological evaluation in canine cardiac ventricular muscle reported as maximum % change for functional refractory period (FRP) at 0.1-30 uM concentration range; concentration at which it occurred is 1 uM.; set-up: species or system Canis lupus familiaris, Muscle tissue; procedure, shortened: as §1
Canis familiaris [19] = organism: Canis familiaris; assay: In vitro electrophysiological evaluation in canine cardiac ventricular muscle reported as maximum % change for conduction time(CT) at 0.1-10 uM concentration range; Minimal (<10% decrease or increase in CT).; format: functional, Canis lupus familiaris, Muscle tissue; procedure, shortened: as §1
Canis familiaris [20] = organism: Canis familiaris; assay: In vitro electrophysiological evaluation in canine cardiac ventricular muscle reported as % change for the functional refractory period (FRP) at 10 uM at concentration range of 0.1-10 uM; set-up: species or system Canis lupus familiaris, Muscle tissue; procedure, shortened: as §1
Canis familiaris [21] = organism: Canis familiaris; assay: In vitro electrophysiological evaluation in canine cardiac Purkinje fibres reported as % change for action potential duration at 10 uM at 0.1-30 uM concentration range; format: functional, Canis lupus familiaris, Purkinje fiber; procedure, shortened: as §2
Canis familiaris [22] = assay: Conduction time was determined by intraduodenal administration of 30 mg/kg (high dose) of compound in anesthetized dogs. Value was reported for experiment 1; format: functional, Canis lupus familiaris; procedure, shortened: as §3
Canis familiaris [23] = organism: Canis familiaris; assay: In vitro electrophysiological evaluation in canine cardiac ventricular muscle reported as % change for conduction time(CT) at 10 uM at 0.1-10 uM concentration range; Minimal (<10% decrease or increase in CT).; format: functional, Canis lupus familiaris, Muscle tissue
Canis familiaris [24] = organism: Canis familiaris; assay: In vitro electrophysiological evaluation in canine cardiac Purkinje fibres reported as percent change Vmax at 10 uM at concentration range of 0.1-30 uM; Minimal (<10% decrease or increase in V max).; format: functional, organism-based; settings: Canis lupus familiaris, Purkinje fiber; procedure, shortened: as §2
Canis familiaris [25] = assay: Heart rate was determined by intraduodenal administration of 10 mg/kg (low dose) of compound in anesthetized dogs. Value was reported for experiment 2; format: functional, Canis lupus familiaris; procedure, shortened: as §3
Canis familiaris [26] = assay: Left ventricular refractory period was determined by intraduodenal administration of 10 mg/kg (low dose) of compound in anesthetized dogs. Value was reported for experiment 1; format: functional, Canis lupus familiaris, Cardiac ventricle; procedure, shortened: as §4
Canis familiaris [27] = assay: Heart rate was determined by intraduodenal administration of 10 mg/kg (low dose) of compound in anesthetized dogs. Value was reported for experiment 1; format: functional, Canis lupus familiaris; procedure, shortened: as §3
Canis familiaris [28] = assay: Mean arterial blood pressure was determined by intraduodenal administration of 30 mg/kg (high dose) of compound in anesthetized dogs. Value was reported for experiment 1; format: functional, Canis lupus familiaris
Canis familiaris [29] = assay: Mean arterial blood pressure was determined by intraduodenal administration of 30 mg/kg (high dose) of compound in anesthetized dogs. Value was reported for experiment 2; format: functional, Canis lupus familiaris
Canis familiaris [30] = organism: Canis familiaris; assay: In vitro electrophysiological evaluation in canine cardiac Purkinje fibres reported as % change for action potential duration at a concentration of 10 uM; format: functional, Canis lupus familiaris, Purkinje fiber; procedure, shortened: as §2
Canis familiaris [31] = assay: Left ventricular refractory period was determined by intraduodenal administration of 10 mg/kg (low dose) of compound in anesthetized dogs. Value was reported for experiment 2; format: functional, Canis lupus familiaris, Cardiac ventricle; procedure, shortened: as §4

## Cl.O=C(CCC1C(=O)C2CCN1CC2)c1ccc(Cl)cc1 (stereo unspecified)
Canis familiaris [1]
  APD95: 14% and 12%
Canis familiaris [2]
  FRP: 10%
Canis familiaris [3]
  Mean blood pressure: 18%
Canis familiaris [4]
  Vmax: -26% and -18%
Canis familiaris [5]
  Vmax: -10%
Canis familiaris [6]
  CT: 4%
Canis familiaris [7]
  HR: -21%
Canis familiaris [8]
  CT: 5%
Canis familiaris [9]
  CT: 13%
Canis familiaris [10]
  FRP: -9%
Canis familiaris [11]
  FRP: 22%
Canis familiaris [12]
  LV FRP: 15%
Canis familiaris [13]
  LV FRP: 6%
Canis familiaris [14]
  CT: <10%
Canis familiaris [15]
  HR: -18%
Canis familiaris [16]
  Mean blood pressure: -5%
Canis familiaris [17]
  CT: <10%
Canis familiaris [18]
  FRP: 15%
Canis familiaris [19]
  CT: <10%
Canis familiaris [20]
  FRP: 17%
Canis familiaris [21]
  APD95: 5%
Canis familiaris [22]
  CT: 14%
Canis familiaris [23]
  CT: <10%
Canis familiaris [24]
  Vmax: < 10%
Canis familiaris [25]
  HR: -15%
Canis familiaris [26]
  LV FRP: 15%
Canis familiaris [27]
  HR: -13%
Canis familiaris [28]
  Mean blood pressure: 0%
Canis familiaris [29]
  Mean blood pressure: 23%
Canis familiaris [30]
  APD95: 13%
Canis familiaris [31]
  LV FRP: 12%
